The values that follow come from the RNAGym collection of RNA variant scans (doi:10.1126/science.aae0568).

First the molecules themselves.
B1: tRNA (parent)
chain: GUUCCGUUGGCGUAAUGGUAACGCGUCUCCCUCCUAAGGAGAAGACUGCGGGUUCGAGUCCCGUACGGAACG

Fewer inactive variants are shown than the library holds.

Variants of B1 are the subject of the series. The series is described as follows: yeast fitness relative to wild type (ratio to wild type); higher = fitter; tRNA-Arg(CCU), competitive growth, 37 C, YPD. The essentials: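 A pool of Saccharomyces cerevisiae strains, each with a tRNA-Arg(CCU) gene variant at the native genomic locus, was competed in YPD at 37°C for 24 hours across six parallel replicates. The variants had been chemically synthesised at a 3% per-site mutation rate over 69 sites, and gene amplicons before and after competition were read by 100-nucleotide paired-end sequencing. Darwinian fitness relative to wild type rested on changes in genotype frequencies. Genotypes required ≥ 100 starting reads, and estimates < 0.5 were set to 0.5.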
As for U26C U32C U47A, the yeast fitness is no more than 0.5.

On to U26A U47A C61A, for which the yeast fitness was no more than 0.5.

In the case of U26C C49G, the yeast fitness worked out at 0.842.

Consider U26C U28C C29G C34A, for which the yeast fitness is no more than 0.5.

Take U26A A42C C49U C60G U64C C66A: the yeast fitness was no more than 0.5.

As for G25C C61A, the yeast fitness was 0.75.

U26A G51A: the yeast fitness is 0.769.

U26A U35C G68A: the yeast fitness is 0.631.

As for U26A A36U, the yeast fitness was 0.606.

Turning to U26A C31U A65C, the yeast fitness was determined as 0.691.

For the variant G25C C33G A43C A57C G63C, the yeast fitness was no more than 0.5.

In the case of U26G A42C U47C, the yeast fitness came out at 0.816.

Regarding G25U C30A C46A, the yeast fitness is 0.581.

With U26A U64G A65U A69C, the yeast fitness was no more than 0.5.

Regarding U26A G52U C55A, the yeast fitness came to 0.616.

Regarding G25C C29G, the yeast fitness was determined as 0.703.

Consider G25C C29U, for which the yeast fitness was determined as 0.688.

Regarding U26A C34U A43U C66G, the yeast fitness worked out at 0.628.

For U26A G39A G41C, the yeast fitness was no more than 0.5.

Regarding U26A C60A, the yeast fitness is 0.787.

Regarding G25C A43U G50A, the yeast fitness turned out to be 0.704.

Take U26A A37C C49U G56A: the yeast fitness is no more than 0.5.

In the case of G25C C46A G58A G63U, the yeast fitness turned out to be 0.604.

Turning to U26A C31A A42G C55G, the yeast fitness is no more than 0.5.

U26C C33U G52C: the yeast fitness was 0.609.

As to G25C C29G A40U, the yeast fitness was no more than 0.5.

Consider G25U U64A, for which the yeast fitness is 0.687.

Regarding U26G C27U, the yeast fitness was 0.801.

Consider U26A A65C, for which the yeast fitness was found to be 0.946.

U26A C27A U28A C34U G68A A69C: the yeast fitness was 0.534.

As to G25C G51A A65G, the yeast fitness was determined as 0.742.

For U26C C29A A36C, the yeast fitness was no more than 0.5.

In the case of G25C G41C C46U C66U, the yeast fitness was no more than 0.5.

As to U26A U53A A65G, the yeast fitness is no more than 0.5.

In the case of U26A U64A, the yeast fitness came to 0.788.

On to G25U A65U, for which the yeast fitness was 1.02.

Consider G25C G39C G44C C49U C60U G68C, for which the yeast fitness is no more than 0.5.

As to U26C C66A, the yeast fitness stood at 0.631.

As to U26A C33U U53C, the yeast fitness was found to be 0.54.

Regarding U26C C29A G67C, the yeast fitness was no more than 0.5.

For the variant U26C C30U U47A, the yeast fitness was determined as 0.749.

In the case of U26C A36C, the yeast fitness turned out to be 0.559.

In the case of U26A U28A C30G, the yeast fitness turned out to be 0.584.

For the variant G25C C31A A65C, the yeast fitness is 0.678.

As to U26C C33G A42U, the yeast fitness was no more than 0.5.

For G25U A36U G56C A65C C66U, the yeast fitness was no more than 0.5.

Regarding G25C G58C A65U, the yeast fitness stood at 0.928.

In the case of U26A A57C, the yeast fitness worked out at 0.64.

Consider G25C U28C, for which the yeast fitness was determined as 0.79.

In the case of U26C C27G A69C, the yeast fitness was no more than 0.5.

With G25C C33U C49A U53A, the yeast fitness is no more than 0.5.

As to G25C C49U G63A, the yeast fitness worked out at 0.83.

For the variant U26A A57G C60U, the yeast fitness was no more than 0.5.

For U26C G68U, the yeast fitness was found to be 0.821.

As for U26C G68A, the yeast fitness turned out to be 0.863.

Turning to U26A G58C A65G, the yeast fitness was 0.611.

Take G25C U53C A65C: the yeast fitness came out at 0.697.

Take U26C C33G A42C C49G G58C C62G: the yeast fitness came to 0.616.

Regarding U26G C34G A37C C66A, the yeast fitness is no more than 0.5.

Take G25C C29G U32G A43U G50A: the yeast fitness is no more than 0.5.

Take G25C G38C C49U A57U C66A: the yeast fitness turned out to be 0.571.

In the case of G25C C34G A45U, the yeast fitness was no more than 0.5.

As to U26C C46A U47G G50A C61A G67A, the yeast fitness is no more than 0.5.

Turning to U26C C27G C60G C62U, the yeast fitness was determined as 0.624.

For the variant G25C C34U A37U A40U, the yeast fitness was no more than 0.5.

As to U26C C46G, the yeast fitness was found to be 0.894.

In the case of U26C C46A, the yeast fitness worked out at 0.882.

With U26C C46U, the yeast fitness was determined as 0.928.

In the case of G25C C34U G56A, the yeast fitness was no more than 0.5.

On to U26G C29U A65U, for which the yeast fitness was no more than 0.5.

With U26A C27U A65G A69G, the yeast fitness was found to be 0.669.

Regarding U26C C55U, the yeast fitness was determined as 0.617.

Consider U26G C27G U47A U54C C62U, for which the yeast fitness was no more than 0.5.

Take G25C G50C G56A G58A: the yeast fitness is no more than 0.5.

In the case of U26G C61U G67A, the yeast fitness was no more than 0.5.

In the case of U26C U35A C62U, the yeast fitness turned out to be 0.523.

Consider G25C A57G, for which the yeast fitness was 0.892.

Regarding U26C G39A U59A C60G C62U, the yeast fitness was no more than 0.5.

As to G25C C29A A65U, the yeast fitness turned out to be 0.558.

As for U26C A57U, the yeast fitness was 0.793.

As for U26C A57G, the yeast fitness was determined as 0.984.

With U26A C29U C33U C62G, the yeast fitness came to 1.09.

Consider U26C U54C, for which the yeast fitness worked out at 0.887.

For the variant U26A A40C U54A, the yeast fitness is no more than 0.5.

With U26C U47A, the yeast fitness was 0.721.

U26A C27U A65G: the yeast fitness turned out to be 1.

G25C C33G C60A: the yeast fitness was no more than 0.5.

In the case of U26C A42C U54A, the yeast fitness was no more than 0.5.

Consider G25C G48A G68A, for which the yeast fitness is 0.564.

With U26C A40C C46U A65G G68C, the yeast fitness is no more than 0.5.

As to U26C U35C U64G A65G C66G, the yeast fitness was no more than 0.5.

With G25C C62G, the yeast fitness amounted to 0.877.

Consider G25C C49U G51A A65C A69C, for which the yeast fitness was no more than 0.5.

For the variant U26A C61G A70U, the yeast fitness came out at 0.764.

With U26A C55A G68C, the yeast fitness is no more than 0.5.

For the variant G25C C31U U32A, the yeast fitness was no more than 0.5.

As to U26C C61G C62G, the yeast fitness was no more than 0.5.

Turning to U26C A37U U47C U54A, the yeast fitness is no more than 0.5.

Regarding U26A A40C C66A, the yeast fitness was no more than 0.5.

On to U26C U32C, for which the yeast fitness stood at 0.874.

In the case of U26A C33A A45C, the yeast fitness is 0.55.

Turning to G25C G41C, the yeast fitness stood at 0.625.

With U26G C27G A57C C66U A69U, the yeast fitness was no more than 0.5.

Turning to U26C U35C A37U, the yeast fitness is no more than 0.5.

As to U26C U35C A37G, the yeast fitness worked out at 0.528.

Consider U26C C29U C61U, for which the yeast fitness is no more than 0.5.

On to U26G C30U U32G G52C, for which the yeast fitness is no more than 0.5.

Regarding U26A A43G A69C, the yeast fitness was determined as 0.649.

For the variant U26C C30U G44C G51A C61U, the yeast fitness was no more than 0.5.

In the case of U26G A69C, the yeast fitness was 0.948.

With U26A G39A, the yeast fitness was 0.87.

With U26C C30U C61A, the yeast fitness turned out to be 0.571.

As to U26C C30G C34A C62U, the yeast fitness was no more than 0.5.

U26A C34G A43U C49A: the yeast fitness is no more than 0.5.

For the variant U26A C31U G48A A65G, the yeast fitness was found to be 0.683.

Regarding G25U C29G A42C C66U G67A, the yeast fitness is no more than 0.5.

In the case of G25C G39A G58C, the yeast fitness worked out at 0.663.

On to U26A A37G U64A, for which the yeast fitness was no more than 0.5.

Consider G25U C29G A42C, for which the yeast fitness was no more than 0.5.

Turning to U26A A40U C61U, the yeast fitness is 0.656.

As to U26C C46A U47G G50A A69C, the yeast fitness was no more than 0.5.

On to U26G A37C, for which the yeast fitness came to 0.652.

In the case of U26G C55G, the yeast fitness was 0.636.

For U26C C49G C55U, the yeast fitness was no more than 0.5.

On to G25C G48A, for which the yeast fitness was 0.951.

For U26C A45U G68C, the yeast fitness was no more than 0.5.

In the case of U26C U35G, the yeast fitness stood at 0.615.

On to G25C C31U A65U, for which the yeast fitness was found to be 0.726.

Regarding U26C U32A C34U G38C G51A C60U C62U, the yeast fitness is no more than 0.5.

For U26C A42U G56A, the yeast fitness turned out to be 0.651.

U26C U28C C46G C62G G67U: the yeast fitness is no more than 0.5.

On to G25C G44C C49U, for which the yeast fitness was found to be 0.505.

As for U26A G63C A69U, the yeast fitness was determined as 0.527.

U26A C31U G48A: the yeast fitness stood at 0.998.

For the variant G25U A36U C61U, the yeast fitness was no more than 0.5.

In the case of U26A C30G A37C A69C, the yeast fitness is no more than 0.5.

In the case of U26G A45G C46U U53G, the yeast fitness amounted to 0.599.

As for U26A A45G C66G G67U, the yeast fitness is no more than 0.5.

In the case of U26G A70U, the yeast fitness amounted to 0.896.

Consider U26C G41C, for which the yeast fitness was 0.947.

On to U26C U28A A65U, for which the yeast fitness came out at 0.524.

In the case of U26A A42C A45G C49U, the yeast fitness is no more than 0.5.

For the variant U26A C49G G56U, the yeast fitness is no more than 0.5.

For the variant G25C C29G C30U C49G, the yeast fitness stood at 0.61.

On to U26G C27G A57C, for which the yeast fitness is 0.558.

Take U26A G67A: the yeast fitness turned out to be 0.905.

Take U26A A57C A70U: the yeast fitness is no more than 0.5.

For U26C A70G, the yeast fitness came to 0.915.

G25C G41C G48C: the yeast fitness was no more than 0.5.

With U26A G39A G41C U54C, the yeast fitness is no more than 0.5.

Turning to G25C U26A C61A, the yeast fitness is no more than 0.5.

G25C G39C G52C G58C: the yeast fitness is no more than 0.5.

In the case of U26C C27G C34G G67A, the yeast fitness is no more than 0.5.

In the case of U26A G48A C62A, the yeast fitness is 0.605.

Regarding U26A A57C C61G G67A A69U, the yeast fitness was no more than 0.5.

As to U26A A43C, the yeast fitness was 0.966.

For U26C C33U A40U, the yeast fitness is no more than 0.5.

Regarding U26A A40G G58C G67U, the yeast fitness was found to be 0.556.

With G25C C29U A45C G58A, the yeast fitness is no more than 0.5.

For U26A A45U, the yeast fitness was determined as 1.03.

In the case of G25C C34G, the yeast fitness is 0.551.

As to U26C U32C A37G C66U A69C, the yeast fitness is no more than 0.5.

Take U26G A36U: the yeast fitness worked out at 0.714.

For the variant U26A A42G U47C G63A, the yeast fitness came to 0.519.

For U26C C31A C66G, the yeast fitness is no more than 0.5.

In the case of G25C C27A C30G, the yeast fitness is no more than 0.5.

In the case of U26C U35G G50A C62U, the yeast fitness is no more than 0.5.
